Source: BindingDB's records for doi:10.1016/j.bmc.2018.01.022 (Csic and Universidad De Sevilla, 2018)

Key:
Midkine = target: T1, Midkine (Homo sapiens, UniProt P21741); assay: Inhibition of fluorescein labelled heparin-like hexasaccharide probe binding to recombinant human midkine after 5 mins by fluorescence polarization assay
T1 sequence (P21741 whole entry): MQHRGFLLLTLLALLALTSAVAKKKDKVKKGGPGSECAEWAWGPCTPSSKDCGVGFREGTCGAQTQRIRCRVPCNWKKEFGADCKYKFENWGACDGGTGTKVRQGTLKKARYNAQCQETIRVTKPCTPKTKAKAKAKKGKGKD
Summary of the method: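 Recombinant human midkine at 63 nM final with 10 nM fluorescein-labelled heparin-like hexasaccharide probe in PBS (10 mM, pH 7.4) plus 0.5% BSA. […] Shaken 5 min in the dark; polarization read at ex 485 / em 535 nm. Triplicate wells averaged, one-site competition fit for IC50. At least three independent experiments.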

[1] = target: Fibroblast growth factor 2 (Homo sapiens, UniProt P09038); assay: Inhibition of fluorescein labelled heparin-like hexasaccharide probe binding to recombinant human FGF-2 after 5 mins by fluorescence polarization assay
Summary of the method: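 Competition fluorescence polarization in PBS (10 mM, pH 7.4) with 0.5% BSA final. Recombinant human FGF-2 at 97 nM final, fluorescein-labelled heparin-like hexasaccharide probe at 10 nM final, inhibitor serially diluted, final 25 µM to 12.5 nM. Shaken 5 min in the dark, then read at ex 485 / em 535 nm. Triplicate wells. One-site competitive fit against log concentration gives IC50. Mean ± SD of three independent experiments.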

Chain of Fibroblast growth factor 2 (P09038 143-288 limits assumed): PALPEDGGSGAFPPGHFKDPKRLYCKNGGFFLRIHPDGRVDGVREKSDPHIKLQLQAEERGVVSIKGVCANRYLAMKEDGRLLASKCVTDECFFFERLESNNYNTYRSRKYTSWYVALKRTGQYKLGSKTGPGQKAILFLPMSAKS

SMILES | IC50 (Midkine) [nM] | IC50 [1] [nM]
COc1ccc(O[C@@H]2O[C@H](COC(=O)CCC(F)(F)C(F)(F)C(F)(F)C(F)(F)C(F)(F)C(F)(F)C(F)(F)C(F)(F)F)[C@@H](O[C@@H]3O[C@H](COS(=O)(=O)O)[C@@H](OS(=O)(=O)O)[C@H](OC(=O)CCC(C)=O)[C@H]3N3C(=O)c4ccccc4C3=O)[C@H](OCc3ccccc3)[C@H]2OC(=O)c2ccccc2)cc1 | 700 | –
COc1ccc(O[C@@H]2O[C@H](COC(=O)CCC(F)(F)C(F)(F)C(F)(F)C(F)(F)C(F)(F)C(F)(F)C(F)(F)C(F)(F)F)[C@@H](O[C@@H]3O[C@H](COS(=O)(=O)O)[C@@H](OS(=O)(=O)O)[C@H](O[C@@H]4O[C@H](COC(=O)C(C)(C)C)[C@@H](O[C@@H]5O[C@H](COS(=O)(=O)O)[C@@H](OS(=O)(=O)O)[C@H](OC(=O)CCC(C)=O)[C@H]5N5C(=O)c6ccccc6C5=O)[C@H](OCc5ccccc5)[C@H]4OC(=O)c4ccccc4)[C@H]3N3C(=O)c4ccccc4C3=O)[C@H](OCc3ccccc3)[C@H]2OC(=O)c2ccccc2)cc1 | 270 | 2400
COc1ccc(O[C@@H]2O[C@H](CO)[C@@H](O[C@@H]3O[C@H](COS(=O)(=O)O)[C@@H](OS(=O)(=O)O)[C@H](O)[C@H]3NC(C)=O)[C@H](OCc3ccccc3)[C@H]2O)cc1 | > 250000 | –
COc1ccc(O[C@@H]2O[C@H](CO)[C@@H](O[C@@H]3O[C@H](COS(=O)(=O)O)[C@@H](OS(=O)(=O)O)[C@H](O)[C@H]3NC(C)=O)[C@H](O)[C@H]2O)cc1 | > 250000 | –
